# NR1D1 modulator – modulators of human Rev-erb alpha DNA binding; P20393; Rev-erbα–FITC-DNA binding, fluorescence polarization, 90 min; activity, % at 10 µM; 370,000 compounds, 0.79% hits;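 active = activity above about 14%, limit read from the data; passing the limit was not always enough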;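 also: 0% = DMSO wells with 35 nM protein and 100% = DMSO wells with 750 nM protein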
# NR2E3 ag-1 – agonists of human nuclear receptor NR2E3; Q9Y5X4; GST-NR2E3/biotin-RetCOR TR-FRET, 1536-well; inhibition of corepressor binding, % at 4.78 µM; 320,000 compounds, 0.12% hits; AID 2300;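 active = percent inhibition above the cutoff of mean plus 3 SD of all tested compounds, set per screening campaign, cut at about 20% in these data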;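 also: 0% = DMSO wells and 100% = biotin wells as full block of FRET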
# Target sequence (Q9Y5X4 whole entry, looked up): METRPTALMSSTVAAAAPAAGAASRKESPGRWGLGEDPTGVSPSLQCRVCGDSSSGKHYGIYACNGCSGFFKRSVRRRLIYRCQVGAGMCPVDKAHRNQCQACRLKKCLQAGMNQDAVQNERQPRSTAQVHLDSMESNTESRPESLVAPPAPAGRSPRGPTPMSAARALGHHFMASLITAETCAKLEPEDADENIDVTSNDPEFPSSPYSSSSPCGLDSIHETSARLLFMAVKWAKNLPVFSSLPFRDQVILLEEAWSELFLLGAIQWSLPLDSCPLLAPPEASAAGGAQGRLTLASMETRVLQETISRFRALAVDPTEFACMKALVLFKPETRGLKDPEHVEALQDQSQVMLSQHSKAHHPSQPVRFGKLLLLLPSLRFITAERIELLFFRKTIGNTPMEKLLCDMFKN
#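 Format: 1536-well format; test system: GST-NR2E3 and biotin-RetCOR proteins; read-out basis: percent inhibition of TR-FRET ratio; timing: 5 h incubation at 4 °C; detection: time-resolved FRET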
# PG9 Ab binder – PG9 antibody binding by small molecule; TR-FRET gp120-PG9 antibody binding; inhibition, % at 6.7 µM; AID 624416; 360,000 compounds, 0.43% hits; in the data active = inhibition above about 8.5%
# NR2E3 ag-2 – human photoreceptor-specific nuclear receptor agonism; CHO-S Gal4-NCOR/VP16-NR2E3 two-hybrid, luciferase; inhibition of corepressor binding, % at 3.98 µM; 360,000 compounds, 0.35% hits; AID 602229;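 active = inhibition above the mean of all tested compounds plus 3 SD, cut at about 70% in these data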;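 also: 0% = DMSO with NR2E3 transfected cells and 100% = cells lacking NR2E3 construct; higher means lower luciferase signal from less NR2E3 corepressor binding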
# PG9 binder conf – PG9 antibody binding, confirmed | shares compounds with PG9 Ab binder | 1,500 compounds, 90% hits | TR-FRET PG9 antibody binding, biochemical | AID 651571 | inhibition, % at 6.7 µM; in the data active = inhibition above about 9%
# PGV04 Ab binding – counter-screen for PG9 binders: binding control antibody PGV04 | shares compounds with PG9 Ab binder | TR-FRET PGV04 antibody-gp120 binding, biochemical | inhibition, % at 6.7 µM | 1,500 compounds, 95% hits; in the data active = inhibition above about 9.5%
# The depositor's hits bear a star; / = no result given. Hits are enriched below; roughly 1.4% of the tested compounds scored in any of these assays.
SMILES,NR1D1 modulator,NR2E3 ag-1,PG9 Ab binder,NR2E3 ag-2,PG9 binder conf,PGV04 Ab binding
O=[N+]([O-])c1ccc(S(=O)(=O)Nc2nc(-c3ccccc3)cs2)cc1,1.6,3.2,-0.3,24.1,/,/
CCc1ccc(NC(=O)C2CCN(S(=O)(=O)c3ccc4c(c3)NC(=O)C(C)S4)CC2)cc1 (centres undefined),3.2,0.3,-0.7,11.9,/,/
COc1ccc(-c2noc(CCC(=O)Nc3cc(OC)ccc3OC)n2)cc1,2.0,-2.6,0.2,14.9,/,/
C=CCNC(=S)N1N=C(c2ccco2)CC1c1ccco1 (centres undefined),-5.6,/,0.0,5.5,/,/
Cn1c(C(=O)N2CCN(c3nc4ccccc4s3)CC2)cc2sccc21,9.6,0.0,13.8*,-16.1,20.2*,30.6*
O=c1c2ccccc2ncn1-c1cccc(Cl)c1,2.1,-0.3,-3.4,-7.8,/,/
COC(=O)CCC(=O)NC(=S)Nc1sc(C)c(C)c1C(N)=O,11.7,12.6,36.5*,2.3,33.3*,42.5*
O=C(Nc1ccccc1)OCCOc1ccccc1Br,-3.1,/,-2.5,-57.2,/,/
COc1cc(C(=O)N(Cc2ccco2)Cc2cc3ccccc3[nH]c2=O)cc(OC)c1OC,-4.2,0.1,-2.2,10.8,/,/
O=C(NC1CCSc2ccccc21)c1ccc(C(F)(F)F)cc1 (centres undefined),3.0,5.5,11.2*,-3.0,11.3*,18.2*
OC[C@H]1O[C@@H](Oc2ccc3cc(Br)ccc3c2)[C@H](O)[C@@H](O)[C@H]1O,-2.0,9.2,11.3*,16.4,16.7*,24.2*
Cn1ccc(-c2ccccc2)c(C#N)c1=O,3.1,1.4,-0.5,-3.7,/,/
COc1cc2sc(-c3ccccc3OC)c(-c3ccc(OCCN4CCOCC4)cc3)c2cc1OC,/,/,/,0.6,/,/
Cc1ccc(S(=O)(=O)N2[C@@H](c3ccccc3)C(C(=O)O)=CC[C@H]2c2ccc(Cl)c(Cl)c2)cc1,0.3,1.0,-0.1,18.1,/,/
CCCCC1=CC2=C(c3ccco3)C(=O)C(C)(OC(=O)c3ccc(OC)cc3)C(=O)C2=CN1Cc1ccccc1 (centres undefined),-4.5,13.9,24.0*,-16.4,27.7*,33.4*
CC(NC(=O)c1ccc(Br)o1)C1CC2CCC1C2 (centres undefined),0.1,2.1,0.5,-28.1,/,/
CCOc1ncccc1C(=O)Nc1ccc(S(=O)(=O)N2CCCC2)cc1,15.3,0.4,9.6*,11.1,13.3*,18.1*
N/C(=N\c1nc2ccccc2o1)NC(=O)c1ccccc1NC(=O)c1ccccc1,18.2,0.7,10.9*,-17.0,11.1*,18.9*
CC(=O)N1N=C(c2cccc([N+](=O)[O-])c2)OC1c1ccc(Cl)cc1Cl (centres undefined),1.5,0.2,-1.0,-23.9,/,/
Cc1csc2c(=O)sc(NC(=O)c3ccco3)nc12,-4.2,-0.5,37.4*,4.8,48.6*,78.0*
CCc1cc(=O)oc2cc(OCc3ccc(C(=O)O)o3)ccc12,-2.1,1.2,-1.6,-55.6,/,/
CC(Cc1cccs1)NC(=O)Nc1ccc([N+](=O)[O-])cc1 (centres undefined),5.8,2.4,-2.1,-70.8,/,/
COc1cccc(OCCSc2nc3ccccc3c(=O)[nH]2)c1,21.4,6.0,24.0*,-9.2,22.5*,31.1*
COCCNC(=O)C(=O)NNC(=O)CCc1ccccc1,-2.1,0.1,0.2,-12.4,/,/
O=C(CN1C(=O)c2ccccc2S1(=O)=O)c1ccc(F)cc1,0.9,1.5,-0.3,19.0,/,/
SMILES,NR1D1 modulator,NR2E3 ag-1,PG9 Ab binder,NR2E3 ag-2,PG9 binder conf,PGV04 Ab binding
CCc1ccc(Nc2cnn(C34CC5CC(CC(CC(=O)O)(C5)C3)C4)c(=O)c2Cl)cc1,-2.5,-0.9,-1.6,-8.0,/,/
Nc1cc2sc(-c3ccc(C(=O)O)cc3)nc2cc1Cl,-8.8,7.4,8.6*,-86.5,12.1*,20.0*
CCc1ccc(OCC(=O)OCC(=O)c2ccc3c(c2)NC(=O)CO3)cc1,15.8,2.7,14.6*,-15.3,24.0*,33.4*
COc1ccccc1N1CCN(C(=O)C2CCN(S(=O)(=O)c3ccc4c(c3)CC(C)N4C(=O)C3CC3)CC2)CC1 (centres undefined),1.6,-0.6,-0.3,10.7,/,/
CCc1nnc(NC(=O)Cc2ccc(OCc3c(C)noc3C)cc2)s1,10.4,-0.9,19.4*,-32.6,18.7*,41.7*
CCCC[C@@H]1C=C(C(=O)O)[C@H](c2ccc(C)cc2)N1S(=O)(=O)c1ccc(C)cc1,5.6,/,-0.5,8.6,/,/
COc1ccc(N2CCN(C(=O)COC(=O)c3oc4ccccc4c3C)CC2)cc1,0.9,0.1,-2.5,-15.6,/,/
CCCCNC(=O)Cc1c(OC)ccc2cc(Br)ccc12,3.1,18.0,8.6*,-8.4,16.9*,20.8*
COc1ccc2cc(Br)ccc2c1CC(=O)NC(C)(C)C,4.9,13.4,12.8*,6.0,20.9*,24.9*
CCOC(=O)c1nn(-c2ccc(C)cc2)c(=O)cc1OCC(=O)Nc1ccc(OC)cc1,-14.9,1.5,-1.4,12.4,/,/
Cc1nc(SC(C(N)=O)c2ccccc2)c(C#N)c(C)c1C (centres undefined),-3.8,-1.5,-3.6,-5.5,/,/
CCCNC(=O)Cc1c(OC)ccc2cc(Br)ccc12,8.0,14.1,11.0*,17.0,23.7*,30.7*
Cc1ccc(NC(=O)Cn2c(=O)c3cccn3c3ccccc32)cc1,11.1,10.9,20.7*,-1.7,19.3*,27.4*
Cc1cccc(C)c1OCC(=O)OCC(=O)c1ccc2c(c1)NC(=O)CO2,0.1,0.9,-0.9,-3.3,/,/
Cc1ccccc1-c1n[nH]c(=S)o1,/,6.0,34.5*,-33.8,35.1*,46.9*
CCOc1ccc2nc(SCC(=O)N3c4ccccc4Sc4ccccc43)sc2c1,0.5,-0.4,-2.0,5.0,/,/
O=C(CSc1nc(-c2ccccc2)nc2ccccc12)Nc1cccc(C(=O)O)c1,-3.0,9.9,15.6*,-36.3,14.9*,22.0*
CCOC(=O)C(C(C)=O)c1c(Br)c(O)c(O)c2c(C(=O)c3ccc(C)cc3)coc12 (centres undefined),0.1,0.5,9.4*,26.5,17.6*,19.3*
O=C(C1CCC1)N1CCc2cc(S(=O)(=O)Nc3ccc4c(c3)OCCO4)ccc21,1.9,0.6,1.3,41.0,/,/
COc1cccc(-n2nnnc2SCC(=O)Nc2ccc(C(C)=O)cc2)c1,14.0,6.7,16.2*,0.7,24.4*,38.6*
COc1ccccc1C1C(C(=O)c2cc3ccccc3o2)=C(O)C(=O)N1CCN(C)C (centres undefined),2.0,18.3,12.8*,6.1,23.8*,34.0*
Cc1ccc(NC(=O)CNC(=O)c2sc3ccccc3c2Cl)nc1,13.7,-5.0,15.0*,-4.0,13.3*,27.9*
COc1cccc2cc(C(=O)C3=C(O)C(=O)N(CCN(C)C)C3c3ccc(Cl)cc3)oc12 (centres undefined),0.3,-2.7,14.4*,-35.0,22.4*,28.4*
Cc1csc2c(=O)sc(NC(=O)c3cccs3)nc12,12.7,-1.6,63.7*,-6.3,65.8*,87.8*
O=C(NC(=O)N1CCN(c2ccccc2)CC1)c1ccc(Cl)cc1,0.5,-3.8,-2.7,-38.9,/,/
CN(C)c1ccc(-c2nnc(-c3ccc(S(=O)(=O)C(F)F)cc3)o2)cc1,5.3,2.2,10.8*,-5.7,17.1*,19.6*

# Screening data (PubChem BioAssay)
